Data on 2 compounds can be found in ChEMBL document CHEMBL4196161, “Lead Optimization of 5-Aryl Benzimidazolone- and Oxindole-Based AMPA Receptor Modulators Selective for TARP γ-8” (ACS Med Chem Lett, 2018).

Series [1] addresses GRIA1/CACNG2 (Homo sapiens, UniProt P42261+Q9Y698). The series can be described thus: Modulation of recombinant human GluA1 flop isoform/TARPgamma2 expressed in HEK293F cells assessed as blockade of glutamate-induced calcium flux by calcium 5/6 dye based FLIPR assay. Type of series: cell-based. The method, boiled down:
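HEK-293 cells transiently expressing human GluA1o cotransfected with γ-2; FLIPR calcium-flux read-out; pIC50 reported; n = 1, run in triplicate.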
On the technique in general: Calcium flux is commonly read through the fluorescence of an indicator in the cells.

Series [2] can be described thus: Clearance in Sprague-Dawley rat at 1 mg/kg, iv administered as single dose by LC-MS/MS analysis. To be noted: in vivo. Type of series: ADME, organism-based. The method, boiled down: (§1)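 Single 1 mg/kg i.v. dose as a solution to Sprague–Dawley rats (n = 3/group); vehicle 20% HP-β-CD in one study series, 1:1 PEG400/H2O in the other; plasma PK parameters derived.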

Series [3] can be described thus: Hepatic extraction ratio in human liver microsomes at 1 uM measured after 60 mins in presence of NADPH by LC-MS/MS analysis. To be noted: read-out: ERH. Type of series: ADME, microsome. The method, boiled down:
(§2)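 Human or rat liver microsomal stability at 1 μM; results expressed as extraction ratio, i.e. predicted hepatic clearance divided by species-specific hepatic blood flow.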
On the technique in general: Microsomes from liver hold many membrane-bound enzymes, among them those of drug oxidation.

Series [4] in a line: Hepatic extraction ratio in rat liver microsomes at 1 uM measured after 60 mins in presence of NADPH by LC-MS/MS analysis. Type of series: ADME, microsome. The settings on record: read-out: ERH. In outline:
as §2

The nature of series [5]: Thermodynamic solubility of the compound in simulated gastric fluid at pH 1.6 incubated under stirred condition for 3 days. Type of series: physicochemical. To be noted: read-out: Therm_solubility. The method, boiled down: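 Thermodynamic solubility (μM) determined in simulated gastric fluid at pH 1.6 and in fasted state simulated intestinal fluid at pH 6.5.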
The nature of series [6]: Protein binding in human plasma assessed as unbound fraction at 1 uM measured after 6 hrs by equilibrium dialysis method. Type of series: ADME, cell-free. In outline: (§3)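 Human or rat plasma protein binding at 1 μM compound, expressed as fraction unbound (fub).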
Background: In equilibrium dialysis free small molecules cross a membrane that holds back macromolecules.

A short description of series [7]: Protein binding in rat plasma assessed as unbound fraction at 1 uM measured after 6 hrs by equilibrium dialysis method. Type of series: ADME, cell-free. In outline: as §3
Series [8] in a line: Half life in Sprague-Dawley rat at 1 mg/kg, iv administered as single dose by LC-MS/MS analysis. Type of series: ADME, organism-based. The settings on record: in vivo. The method, boiled down: as §1
The test system of series [9] is Rattus norvegicus. Kind of series: Ex vivo receptor occupancy at GluA/TARPgamma8 in po dosed Sprague-Dawley rat assessed as plasma concentration causing 50% reduction in [3H]JNJ-56022486 receptor labeling in hippocampus at Tmax by autoradiography. Type of series: functional, organism-based. In outline: (§4)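 Oral dose–response in Sprague–Dawley rats, n = 3/dose (8 doses in one study; vehicle 0.5% HPMC or 20% HP-β-CD); hippocampal occupancy measured at Tmax by ex vivo autoradiography using [3H]-12; EC50 expressed against plasma (ng/mL) or brain (ng/g) exposure, ED50 against dose.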

The test system of series [10] is Rattus norvegicus. Kind of series: Ex vivo receptor occupancy at GluA/TARPgamma8 in po dosed Sprague-Dawley rat assessed as brain concentration causing 50% reduction in [3H]JNJ-56022486 receptor labeling in hippocampus at Tmax by autoradiography. Type of series: functional, organism-based. In outline:
as §4

Series [11] in a line: Fraction unbound in rat brain at 5 uM after 5 hrs by equilibrium dialysis method. Type of series: ADME, tissue-based. The method, boiled down:
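Rat brain tissue binding, reported as fraction unbound, at 5 μM compound.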

The species named for series [12] is Homo sapiens. Kind of series: Selectivity ratio of IC50 for recombinant human GluA1 flop isoform/TARPgamma2 expressed in HEK293F cells to IC50 for recombinant human GluA1 flop isoform/TARPgamma8 expressed in HEK293F cells. Type of series: cell-based. The method, boiled down: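 Calcium-flux (FLIPR) inhibition in HEK-293 cells, giving pIC50 for each receptor. For γ-8, cells expressed a human GluA1o–γ-8 fusion construct, with at least three assays run in triplicate and reported as mean ± SD. For γ-2, cells expressed human GluA1-flop cotransfected with γ-2. The ratio compares the γ-2 IC50 with the γ-8 IC50.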

Series [13] can be described thus: Volume of distribution at steady state in Sprague-Dawley rat at 1 mg/kg, iv administered as single dose by LC-MS/MS analysis. The settings on record: in vivo, read-out: Vdss. Type of series: ADME, organism-based. In outline:
as §1

The subject of series [14] is Rattus norvegicus. Kind of series: Ex vivo receptor occupancy at GluA/TARPgamma8 in po dosed Sprague-Dawley rat assessed as reduction in [3H]JNJ-56022486 receptor labeling in hippocampus measured within 10 mins by autoradiography. Type of series: functional.
Series [15] has as its system Rattus norvegicus. The series can be described thus: Ex vivo receptor occupancy at GluA/TARPgamma8 in Sprague-Dawley rat assessed as reduction in [3H]JNJ-56022486 receptor labeling in hippocampus at 3 mg/kg, po at Tmax by autoradiography relative to control. Type of series: functional. The method, boiled down: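 Rats (Sprague–Dawley, n = 2/dose group) dosed orally with suspensions in 0.5% HPMC at 3 or 10 mg/kg; hippocampal GluA/γ-8 occupancy at Tmax by ex vivo autoradiography with [3H]12 radiotracer; brain (ng/g) and plasma (ng/mL) concentrations taken at Tmax.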

In series [16] the test system is Rattus norvegicus. Kind of series: Ex vivo receptor occupancy at GluA/TARPgamma8 in po dosed Sprague-Dawley rat assessed as plasma concentration causing 50% reduction in [3H]JNJ-56022486 receptor labeling in hippocampus at ED50 at Tmax by autoradiography. Type of series: functional, organism-based. The method, boiled down:
as §4

Series [17] deals with Rattus norvegicus. The series can be described thus: Ex vivo receptor occupancy at GluA/TARPgamma8 in po dosed Sprague-Dawley rat assessed as brain concentration causing 50% reduction in [3H]JNJ-56022486 receptor labeling in hippocampus at ED50 at Tmax by autoradiography. Type of series: functional, organism-based. In outline:
as §4

Series [18] can be described thus: Thermodynamic solubility of the compound in fasted state simulated intestinal fluid at pH 6.5 incubated under stirred condition for 3 days. The settings on record: read-out: Therm_solubility.
A short description of series [19]: Oral bioavailability in Sprague-Dawley rat at 5 mg/kg administered as single dose by LC-MS/MS analysis. Type of series: ADME, organism-based. To be noted: in vivo. In outline:
(§5)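 Sprague–Dawley rats (n = 3/group) given compound as a solution in 20% HP-β-CD, 1 mg/kg i.v. and 5 mg/kg p.o.; plasma pharmacokinetics derived from these arms.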

Series [20] is described as follows: Apparent permeability across basolateral to apical side in MDCK-MDR1 cells at 5 uM measured after 60 mins by LC-MS/MS analysis. Type of series: ADME, cell-based, Canis lupus familiaris. To be noted: dog. The method, boiled down:
(§6)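 Bidirectional apparent permeability measured in Madin–Darby canine kidney cells transfected with the MDR1 (P-gp) gene; Papp reported in ×10–6 cm/s.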

Series [21] in a line: Apparent permeability across apical to basolateral side in MDCK-MDR1 cells at 5 uM measured after 60 mins by LC-MS/MS analysis. Type of series: ADME, cell-based, Canis lupus familiaris. The settings on record: dog. The method, boiled down:
as §6

Series [22] is described as follows: Volume of distribution at steady state in Sprague-Dawley rat at 1 mg/kg, iv or 5 mg/kg, po administered as single dose by LC-MS/MS analysis. The settings on record: in vivo, read-out: Vdss. Type of series: ADME, organism-based. In outline:
as §1

Series [23] in a line: Cmax in Sprague-Dawley rat at 5 mg/kg, po administered as single dose by LC-MS/MS analysis. Type of series: ADME, organism-based. Set-up: dose 5 mg/kg, route oral. To be noted: in vivo. In outline: as §5
Series [24] has as its system Rattus norvegicus. The series can be described thus: Toxicity in po dosed Sprague-Dawley rat assessed as effect on central nervous system functions measured after 14 days. Type of series: organism-based. The settings on record: in vivo, 336 h. The method, boiled down: (§7)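 Repeat-dose toleration study in rats over 14 days at 20 and 60 mg/kg/day; CNS observations recorded and liver assessed by histological analysis.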

For series [25], the system named is Rattus norvegicus. Kind of series: Hepatotoxicity in Sprague-Dawley rat assessed as necrosis at 20 to 60 mg/kg, po measured after 14 days by histological analysis. To be noted: in vivo, 336 h. Type of series: toxicity, organism-based. The method, boiled down: as §7
A short description of series [26]: Ratio of unbound brain to plasma concentration in Sprague-Dawley rat at 1 mg/kg, iv or 5 mg/kg, po administered as single dose by LC-MS/MS analysis. Type of series: ADME, organism-based. The settings on record: brain and plasma, read-out: K(p,uu,brain).
In series [27] the test system is Rattus norvegicus. Kind of series: Ex vivo receptor occupancy at GluA/TARPgamma8 Sprague-Dawley rat assessed as plasma concentration causing 50% reduction in [3H]JNJ-56022486 receptor labeling in hippocampus po measured after 10 mins by autoradiography.

Values after ≈ are worked out from the molar mass of the structure shown. Bounds are passed on as bounds.

Chain of GRIA1/CACNG2 (P42261 whole entry, canonical isoform): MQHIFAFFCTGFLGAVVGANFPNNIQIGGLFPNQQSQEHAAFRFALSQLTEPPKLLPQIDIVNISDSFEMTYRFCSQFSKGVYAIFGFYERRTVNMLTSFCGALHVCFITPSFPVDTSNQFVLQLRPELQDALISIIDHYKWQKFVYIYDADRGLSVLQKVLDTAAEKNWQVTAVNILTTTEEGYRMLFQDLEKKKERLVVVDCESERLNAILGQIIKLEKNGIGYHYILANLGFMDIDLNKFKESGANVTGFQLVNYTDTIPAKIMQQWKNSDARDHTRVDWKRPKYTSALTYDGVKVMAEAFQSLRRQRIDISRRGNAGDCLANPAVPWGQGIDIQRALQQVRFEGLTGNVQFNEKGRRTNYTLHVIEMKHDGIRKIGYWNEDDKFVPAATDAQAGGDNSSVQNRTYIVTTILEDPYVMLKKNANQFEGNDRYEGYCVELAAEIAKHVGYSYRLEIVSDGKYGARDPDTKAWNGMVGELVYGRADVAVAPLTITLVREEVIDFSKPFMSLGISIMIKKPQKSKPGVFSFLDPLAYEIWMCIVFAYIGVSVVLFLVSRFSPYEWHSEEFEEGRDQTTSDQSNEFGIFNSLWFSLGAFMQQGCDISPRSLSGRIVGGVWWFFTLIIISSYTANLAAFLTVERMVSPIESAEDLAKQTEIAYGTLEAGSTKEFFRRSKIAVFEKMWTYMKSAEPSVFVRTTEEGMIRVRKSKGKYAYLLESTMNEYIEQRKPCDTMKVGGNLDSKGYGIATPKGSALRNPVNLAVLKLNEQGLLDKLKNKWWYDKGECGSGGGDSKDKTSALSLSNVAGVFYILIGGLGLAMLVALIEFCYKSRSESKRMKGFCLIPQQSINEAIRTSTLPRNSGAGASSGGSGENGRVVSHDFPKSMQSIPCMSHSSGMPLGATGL
Chain of GRIA1/CACNG2 (Q9Y698 whole entry, canonical isoform): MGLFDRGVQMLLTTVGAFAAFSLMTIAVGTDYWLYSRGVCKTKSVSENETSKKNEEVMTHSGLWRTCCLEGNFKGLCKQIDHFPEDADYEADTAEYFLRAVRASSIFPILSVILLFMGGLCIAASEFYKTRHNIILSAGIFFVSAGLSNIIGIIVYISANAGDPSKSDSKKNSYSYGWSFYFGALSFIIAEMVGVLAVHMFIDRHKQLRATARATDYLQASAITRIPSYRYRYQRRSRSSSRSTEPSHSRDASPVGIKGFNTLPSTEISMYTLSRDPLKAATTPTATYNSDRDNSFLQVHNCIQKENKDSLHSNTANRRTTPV

As usually defined, the IC50 is the concentration that inhibits the measured activity by half. One may read the clearance as the rate of elimination divided by the concentration. A low value points to inefficient removal. Usually fraction unbound stands for the share of the substance not bound to proteins or other matrix. Usually half-life stands for the time needed for the level to fall by half in the phase considered. The low end stands for rapid decline, the high end for slow decline. For orientation: ED50 means the dose at which the effect has come halfway, by size or by number of responders. Regarding `Cc1cc(-c2c(Cl)cccc2OC(F)(F)F)cc2c1NC(=O)C2`, in [1], the IC50 is 10 µM. Also, the clearance in [2] worked out at 28 mL/min/kg. The hepatic extraction ratio at 1 h, 1 µM in [3] stood at 0.5; in series [4] it was 0.4. For the same compound, the solubility thermodynamic at 72 h in [5] is below 4 µM; in series [18], 55 µM (≈ 18.8 µg/mL). Moreover, the fraction unbound at 6 h, 1 µM in series [6] is 0.3; in series [7], 0.6. In [8], the half-life was 1.9 h. Also, the EC50 was 9 ng/mL (≈ 0.0263 µM) in series [9], 71 ng/g in series [10], 9 ng/mL (≈ 0.0263 µM) in series [16] and 71 ng/g in series [17]. In addition, in [11], the fraction unbound at 5 h, 5 µM worked out at 0.4. In addition, the Ratio IC50 in series [12] is above 1000. Further, in series [13], the Vd was 3.5 L/kg. The ED50 in series [14] was found to be 0.6 mg/kg. Moreover, the Occ in series [15] was 82%.
By Papp B→A is commonly meant how fast a substance crosses the layer from the basolateral side. A word on the Papp A→B: it is how fast a substance crosses the layer from the apical side. A word on the Cmax: it is the highest concentration seen after dosing. For `O=c1[nH]c2ccc(-c3c(Cl)cccc3OC(F)(F)F)cc2[nH]1`, in series [19], the bioavailability is 133%. In [2], this compound displayed a clearance of 6.9 mL/min/kg. In addition, in series [20], the Papp B→A at 1 h, 5 µM stood at 24 ×10⁻⁶ cm/s. Also, the Papp A→B at 1 h, 5 µM in series [21] was determined as 22 ×10⁻⁶ cm/s. The solubility thermodynamic at 72 h in [5] is below 4 µM; in series [18], 74 µM (≈ 24.3 µg/mL). In addition, the fraction unbound at 6 h, 1 µM in series [6] was found to be 0.3. Also, in series [22], the Vd is 3.3 L/kg. For the same compound, the half-life in series [8] was 5.8 h. Also, the Cmax in [23] is 1030 ng/mL. Moreover, the EC50 in [10] is 545 ng/g; in series [27] it was 145 ng/mL (≈ 0.441 µM). Further, the Activity result is listed as “Non-Toxic” in series [24] and “Toxic” in series [25]. For the same compound, the ED50 in series [14] was 0.5 mg/kg. Further, in [26], the Kp uu was determined as 0.6.
